Data from article PMC6218015 (ACS Chemical Biology, 2017).

Experiments:
[1] = target: T1, GFP-tagged full-length wild type ATAD2 in MCF7 cells (Homo sapiens, UniProt Q6PL18); experiment: Fluorescence recovery after photobleaching; assay type: cell-based
T1 sequence (Q6PL18 1-1390): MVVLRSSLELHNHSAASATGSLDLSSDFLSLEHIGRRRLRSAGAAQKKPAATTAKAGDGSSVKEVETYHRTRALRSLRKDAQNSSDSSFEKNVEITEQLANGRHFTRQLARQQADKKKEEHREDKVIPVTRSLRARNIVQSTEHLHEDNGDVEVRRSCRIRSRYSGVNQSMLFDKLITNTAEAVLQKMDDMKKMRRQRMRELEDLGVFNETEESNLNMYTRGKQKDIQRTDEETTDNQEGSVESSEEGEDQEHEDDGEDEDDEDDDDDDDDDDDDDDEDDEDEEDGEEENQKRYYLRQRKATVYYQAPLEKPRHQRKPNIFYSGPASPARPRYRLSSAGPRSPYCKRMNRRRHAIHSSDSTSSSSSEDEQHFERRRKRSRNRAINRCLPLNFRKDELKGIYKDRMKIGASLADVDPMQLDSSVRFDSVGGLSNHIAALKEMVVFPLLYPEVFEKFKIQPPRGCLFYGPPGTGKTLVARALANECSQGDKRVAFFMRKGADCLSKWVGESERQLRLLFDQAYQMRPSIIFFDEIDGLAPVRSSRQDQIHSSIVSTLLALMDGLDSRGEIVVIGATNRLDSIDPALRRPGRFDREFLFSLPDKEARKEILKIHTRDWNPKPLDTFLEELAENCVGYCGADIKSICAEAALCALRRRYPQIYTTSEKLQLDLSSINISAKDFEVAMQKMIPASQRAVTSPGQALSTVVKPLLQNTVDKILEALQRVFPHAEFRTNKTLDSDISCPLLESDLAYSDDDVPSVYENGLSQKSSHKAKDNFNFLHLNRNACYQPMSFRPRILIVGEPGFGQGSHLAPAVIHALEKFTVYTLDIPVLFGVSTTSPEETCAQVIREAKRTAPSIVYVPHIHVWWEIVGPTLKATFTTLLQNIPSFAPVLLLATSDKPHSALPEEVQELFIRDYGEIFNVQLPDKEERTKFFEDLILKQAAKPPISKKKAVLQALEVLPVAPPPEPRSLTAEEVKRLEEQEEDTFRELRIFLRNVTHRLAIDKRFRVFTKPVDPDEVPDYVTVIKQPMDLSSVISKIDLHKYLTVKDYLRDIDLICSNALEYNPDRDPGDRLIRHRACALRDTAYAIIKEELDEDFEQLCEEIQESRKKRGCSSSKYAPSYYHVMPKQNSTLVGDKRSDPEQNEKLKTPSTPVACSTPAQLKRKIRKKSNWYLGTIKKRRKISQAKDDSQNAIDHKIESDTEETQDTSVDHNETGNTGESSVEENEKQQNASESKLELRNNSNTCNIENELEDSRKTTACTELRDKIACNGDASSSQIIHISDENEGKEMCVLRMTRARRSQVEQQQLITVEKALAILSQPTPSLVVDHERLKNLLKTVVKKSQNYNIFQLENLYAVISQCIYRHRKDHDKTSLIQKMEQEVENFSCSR
Outline: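 MCF7 cells transfected with GFP-tagged full-length wild-type ATAD2; BD-mutant and ATPase-mutant constructs run as comparators. Cells treated with 1 μM test compound for 1 h, then a defined area photobleached. Half fluorescence recovery time measured in the bleached area from at least 15 cells per group, reported as mean with standard error of the mean.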

tag-free ATAD2 = target: T2, tag-free ATAD2 (Homo sapiens, UniProt Q6PL18); experiment: Native mass spectrometry; assay type: binding; conditions: 10 μM ATAD2 BD, 5 μM compound
T2 sequence (Q6PL18 981-1108): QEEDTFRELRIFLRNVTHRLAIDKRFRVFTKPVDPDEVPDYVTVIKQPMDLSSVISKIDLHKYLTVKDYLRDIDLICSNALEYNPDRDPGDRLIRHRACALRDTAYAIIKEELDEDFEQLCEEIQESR

[2] = tested on: HMEC nontransformed mammary epithelial cells; experiment: Growth inhibition of nontransformed cells; assay type: cell-based; conditions: HMEC vs MCF7 and MDA-MB-231
Permeability = assay type: in vitro ADME; conditions: Caco-2 assay
[3] = tested on: other members of the BD family; experiment: TSA bromodomain selectivity panel; assay type: binding; conditions: 10 μM
Outline: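 Thermal shift assay across the bromodomain family. Melting curves of each bromodomain were acquired with 10 μM test compound or with vehicle. Compound effects were taken from the melting-curve comparison and mapped onto the bromodomain phylogenetic tree.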

panel of 354 kinases = experiment: Kinase panel overall; assay type: biochemical, human
untagged ATAD2 BD = target: T3, untagged ATAD2 BD (Homo sapiens, UniProt Q6PL18); experiment: Size exclusion chromatography; assay type: binding; conditions: molar ratio 1:1
T3 sequence (Q6PL18 981-1108): T2 sequence (Q6PL18 981-1108)

ATAD2 = target: T4, ATAD2 (Homo sapiens, UniProt Q6PL18); experiment: BROMOscan; assay type: binding
T4 sequence (Q6PL18 981-1108 limits assumed): T2 sequence (Q6PL18 981-1108)

[4] = target: T5, FLAG tagged ATAD2 (342 - 1390) (Homo sapiens, UniProt Q6PL18); experiment: AlphaScreen, ATAD2 construct including the ATPase domain; assay type: binding; conditions: larger ATAD2 construct including the ATPase domain
T5 sequence (Q6PL18 342-1390): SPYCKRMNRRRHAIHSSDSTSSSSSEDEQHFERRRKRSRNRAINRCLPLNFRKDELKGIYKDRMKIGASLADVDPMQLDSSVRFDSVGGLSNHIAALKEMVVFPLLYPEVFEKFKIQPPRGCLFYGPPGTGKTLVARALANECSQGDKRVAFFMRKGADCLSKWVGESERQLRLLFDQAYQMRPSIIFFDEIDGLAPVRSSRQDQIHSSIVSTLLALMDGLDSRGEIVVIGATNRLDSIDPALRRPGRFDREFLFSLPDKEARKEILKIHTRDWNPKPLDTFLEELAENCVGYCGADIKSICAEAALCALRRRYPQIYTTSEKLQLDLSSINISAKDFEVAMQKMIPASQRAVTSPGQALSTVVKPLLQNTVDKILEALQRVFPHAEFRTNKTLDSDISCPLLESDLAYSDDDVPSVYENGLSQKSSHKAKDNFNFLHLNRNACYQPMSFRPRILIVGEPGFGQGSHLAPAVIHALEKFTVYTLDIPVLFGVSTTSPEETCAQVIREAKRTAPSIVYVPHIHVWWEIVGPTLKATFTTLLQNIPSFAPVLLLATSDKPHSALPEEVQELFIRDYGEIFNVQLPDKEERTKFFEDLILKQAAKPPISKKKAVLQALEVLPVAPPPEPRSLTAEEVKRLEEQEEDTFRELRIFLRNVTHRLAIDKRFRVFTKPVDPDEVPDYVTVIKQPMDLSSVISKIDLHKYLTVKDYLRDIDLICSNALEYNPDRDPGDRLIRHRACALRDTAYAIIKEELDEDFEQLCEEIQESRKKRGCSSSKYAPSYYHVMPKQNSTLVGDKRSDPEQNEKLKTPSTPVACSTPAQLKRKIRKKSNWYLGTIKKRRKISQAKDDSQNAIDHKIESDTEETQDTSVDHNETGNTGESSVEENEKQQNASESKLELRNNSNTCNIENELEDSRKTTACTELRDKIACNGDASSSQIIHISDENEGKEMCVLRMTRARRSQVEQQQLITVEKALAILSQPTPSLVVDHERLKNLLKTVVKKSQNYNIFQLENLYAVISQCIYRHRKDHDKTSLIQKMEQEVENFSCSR
Outline: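 Binding competition between ATAD2 and an acetylated histone H4 peptide, read by AlphaScreen over increasing test compound concentrations. Signals were normalized, plotted against dose and fitted to a four-parameter logistic equation to give potency.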

[5] = tested on: ATAD2 target genes in MCF7 cells; experiment: Gene expression study with quantitative PCR; assay type: cell-based; conditions: MCF7, 24 h, up to 6.67 µM
GST-ATAD2 BD = target: T6, GST-ATAD2 BD (Homo sapiens, UniProt Q6PL18); experiment: Microscale thermophoresis; assay type: binding; conditions: MST
T6 sequence (Q6PL18 981-1108): T2 sequence (Q6PL18 981-1108)
Outline: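 Fluorescence-labeled GST-ATAD2 incubated with vehicle or increasing test compound concentrations. Thermophoresis traces recorded in real time. Averaged steady-state MST signals plotted against dose and fitted to a 1:1 binding model to derive KD.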

His-ATAD2 BD = target: T7, His-ATAD2 BD (Homo sapiens, UniProt Q6PL18); experiment: AlphaScreen binding competition assay, tetra-acetylated H4 peptide
T7 sequence (Q6PL18 981-1108): T2 sequence (Q6PL18 981-1108)
Outline: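 Competition for binding of acetylated histone H4 N-terminal peptides to the ATAD2 bromodomain, titrated with increasing test compound. TR-FRET read-out for mono- and tetra-acetylated peptides; AlphaScreen read-out for the tetra-acetylated peptide. Normalized signals plotted against compound dose and fitted to a four-parameter logistic equation to obtain IC50.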

concentration of maximal on-target cellular activity ([1]; FRAP, MCF7): 1 µM | Recovery t1/2 ([1]; MCF7 cells, 1 μM for 1 h, mean ± SEM): 6.3 ± 1.2 s | permeability (Permeability): moderate permeability | inhibitory activity in kinase panel (panel of 354 kinases): no inhibitory activity | Kd (ATAD2): 115 nM | Kd (GST-ATAD2 BD): 85 nM | IC50 (His-ATAD2 BD): 157 nM
Structure (SMILES): COc1cc(Cl)c(C(=O)N[C@@H](CN[C@H]2CC[C@@H](N)CC2)Cc2ccc(C#N)cc2)cc1-c1ccc(CN[C@H](C)c2ccc(C)cc2)o1 [BAY-850]
binding to ATAD2 by native MS (tag-free ATAD2): one BAY-850 molecule binds to an ATAD2 dimer | growth inhibition of nontransformed vs cancer cells [2]: similarly active on the nontransformed and cancer cells | effect on thermal stability of other BD family members [3]: not observed for other members of the BD family | ATAD2 dimerisation in SEC elution profile (untagged ATAD2 BD): compound-induced shift from the ATAD2-monomer to ATAD2-dimer form | inhibition of tetra-acetylated H4 peptide binding [4]: inhibited tetra-acetylated H4 peptide binding | expression of ATAD2 target genes [5]: did not affect the expression
